hERG rescue = hERG rescue from dofetilide block, primary screen, cell-based, CHO-hERG, FluxOR thallium flux, dofetilide IC70. 310,000 tested, 0.51% active. activation (rescue from dofetilide block), less the hit threshold, % at 10 µM. dofetilide IC70 present. Voltage-gated inwardly rectifying potassium channel KCNH2 (Homo sapiens), Q12809;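 active = activation above the mean of controls blocked by dofetilide plus 5 SD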;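 also: thallium influx through hERG after potassium depolarization seen as dye fluorescence rise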
KCNK3 block = human KCNK3 channel inhibitors, primary screen, CHO cells, FluxOR thallium flux, B-score | Potassium channel subfamily K member 3 (Homo sapiens), O14649 | B-score at 10 µM | FluxOR fluorescence; hits give low values | 340,000 tested, 0.84% active;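 active = B-score under library mean minus 4 SD, starting fluorescence ratio at most library mean plus 5 SD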;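 also: more negative B-score means stronger inhibition of thallium flux through KCNK3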
Target sequence (O14649 whole entry, looked up): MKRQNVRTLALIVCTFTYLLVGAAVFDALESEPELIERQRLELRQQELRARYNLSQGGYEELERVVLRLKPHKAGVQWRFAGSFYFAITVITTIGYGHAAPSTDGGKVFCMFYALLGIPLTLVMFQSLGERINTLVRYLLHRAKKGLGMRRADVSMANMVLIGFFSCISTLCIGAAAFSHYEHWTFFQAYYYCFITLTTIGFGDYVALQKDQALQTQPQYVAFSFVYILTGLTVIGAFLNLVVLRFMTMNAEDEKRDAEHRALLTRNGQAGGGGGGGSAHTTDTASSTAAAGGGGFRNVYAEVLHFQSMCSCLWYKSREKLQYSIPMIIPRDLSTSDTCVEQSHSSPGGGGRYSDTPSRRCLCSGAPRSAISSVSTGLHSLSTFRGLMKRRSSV
KCNQ1 inh = inhibitors of human KCNQ1 channel, primary screen, cell-based, thallium flux, high-throughput. 310,000 tested, 1.3% active. CHO-K1 KCNQ1, FluxOR thallium flux fluorescence; hits give high values. B-score at 10 µM. Potassium voltage-gated channel subfamily KQT member 1 (Homo sapiens), P51787;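 active = compounds whose thallium flux B-score, printed positive for inhibition, exceeds three library SD while starting fluorescence stays within three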;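 also: channel opened by potassium depolarization with thallium stimulus after 20 min compound exposure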
KCNQ1 act = potentiators or activators of KCNQ1 channel, primary screen, cell-based, thallium flux, high-throughput | B-score at 10 µM | 310,000 tested, 0.35% active | CHO-K1 KCNQ1, thallium flux FluxOR fluorescence; hits give high values | AID 2648, 2010 | Potassium voltage-gated channel subfamily KQT member 1 (Homo sapiens), P51787;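 active = fluorescence ratio B-score, a plate-corrected score, at least three library SD, with initial intensity B-score within 5 SD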
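Assay system: CHO-K1 cells stably expressing KCNQ1; Medium: assay buffer with matched DMSO; Also added: K+/Tl+ depolarizing stimulus; Dosing: single dose; Timing: dye 90 min, compound 20 min, room temperature; Measured by: kinetic FluxOR thallium fluorescence, 10-s 1-Hz baseline, 110-s post-stimulus read; Read-out: peak-minus-minimum fluorescence over initial fluorescence, negative-control normalized, B-scored.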
Kir21 inh = inhibitors of mouse Kir2.1 inward-rectifier potassium channel; Inward rectifier potassium channel 2 (Mus musculus), P35561; HEK293-Kir2.1, FluxOR thallium flux fluorescence; hits give low values; B-score at 10 µM; 310,000 tested, 0.85% active;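 active = fluorescence ratio B-score at or below minus 3 SD of library scores, with starting-brightness B-score within 2 SD, cut at about -4.2 in these data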;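 also: channel flux triggered by added potassium and thallium sulfate stimulus; B-score of peak minus minimum fluorescence over baseline after thallium stimulus; more negative B-score means stronger Kir2.1 block with less thallium influx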
KCNK9 block = KCNK9 potassium channel inhibitors, primary screen, HEK293 cells, thallium flux. AID 488922, 2010. 310,000 tested, 1.2% active. FluxOR thallium flux fluorescence; hits give low values. Potassium channel subfamily K member 9 (Homo sapiens), Q9NPC2. B-score at 10 µM;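 active = ratio B-score over 3 SD below the library mean, with starting fluorescence within 5 SD of its mean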;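 also: negative B-score means less thallium flux so channel inhibition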
KCNK3 inh conf = retest of human KCNK3 channel inhibitors, confirmation, CHO cells, FluxOR thallium flux, triplicate | shares compounds with KCNK3 block | FluxOR fluorescence; 0% buffer, 100% carvedilol maximal block | ratio percent of control, % at 10 µM | 2,400 tested, 99% active | AID 651638, 2012;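 active = ratio percent of control, averaged over triplicates, above buffer control mean plus 5 SD, cut at about 64% in these data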;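 also: ratio is the fluorescence rise from min to max over baseline after thallium stimulus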
KCNK3 noninduced = thallium flux inhibition in non-induced cells, primary screen, counter-screen for KCNK3 inhibitor project, cell-based, non-induced KCNK3 line, FluxOR thallium, triplicate | shares compounds with KCNK3 block | AID 651747, 2012 | 2,400 tested, 40% active | non-induced KCNK3 parental cells; hits give low values | thallium flux ratio (lower = more inhibition) at 10 µM;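 active = thallium flux ratio, averaged over three wells, more than 5 SD below the buffer control mean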;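 also: host cells are CHO cells without KCNK3 induction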
A number is an active result; n = inactive; x = no result shown. Most compounds without a hit are left out; they make up all but 3.7% or so of the library.

SMILES	hERG rescue	KCNK3 block	KCNQ1 inh	KCNQ1 act	Kir21 inh	KCNK9 block	KCNK3 inh conf	KCNK3 noninduced
CN(C)c1ccc(/C=C/C(=O)c2cc(Cl)ccc2O)cc1	n	-13.3	n	n	n	n	106.3	n
Cn1nnnc1Sc1ncnc2scc(-c3cc4ccccc4o3)c12	x	-13	x	x	x	x	118	n
Cc1cccc(C(=O)Nc2scc(-c3ccc(Br)cc3)c2C(=O)O)c1	n	n	n	n	n	n	x	x
Cc1ccc(NC(=O)C(c2ccccc2)N2CCN(CC(=O)N3CCOCC3)CC2)cc1Cl (stereo not drawn)	x	n	x	x	x	x	x	x
Cn1nnnc1SCc1ccc(C(=O)Nc2nccs2)cc1	n	n	n	n	n	n	x	x
O=[N+]([O-])c1ccc(O)c(C2CCCCC2)c1	x	-11.4	x	x	x	x	126.7	0.142
CC(C)CNC(=O)c1cc2nc3c(c(C(F)(F)F)n2n1)CCc1ccccc1-3	n	-16.8	n	n	n	n	56.3	n
COc1ccccc1N1CCN(C(c2cccs2)C(C)NS(=O)(=O)c2ccccc2)CC1 (stereo not drawn)	n	-9.6	6	n	n	n	96	n
COc1ccc(-c2[nH]ncc2CN(C)C(C)c2cccs2)c(F)c1 (stereo not drawn)	n	-9.5	n	n	n	n	101.0	n
CCOc1ccc2c(ccc(/C=C/c3cc(C)c4cccnc4c3O)[n+]2C)c1	x	n	x	x	x	x	x	x
Cc1ccc(-c2cc(-c3ccc(C)cc3O)[nH]n2)cc1	n	n	n	n	n	n	x	x
Cc1ccc(S(=O)(=O)N(C)C)cc1NC(=O)COC(=O)c1c(-c2ccccc2)noc1C	n	-9.05	n	n	n	n	91.3	n
O=C(CN1CCCCC1)Nc1c2c(nc3ccccc13)N(c1ccccc1)CC2	n	n	n	n	n	n	x	x
Cn1cccc1/C=N/n1c(-c2ccccc2)n[nH]c1=S	n	n	n	n	n	n	x	x
CNC(=O)c1nn(C)c(=O)[nH]c1=O	x	n	x	x	x	x	x	x
CNc1nnc(CSc2nc3ccccc3s2)s1	n	n	n	n	n	n	x	x
O=C(Nc1ccccc1)OCCCCOC(=O)Nc1ccccc1	x	n	x	x	x	x	x	x
Oc1ccc(Cl)cc1C1=NNC(c2cc(Br)cc3c2OCOC3)C1 (stereo not drawn)	n	-8.78	n	n	n	n	96.0	n
Cc1ccc(SC(CC(=O)c2ccc(F)cc2)C(=O)O)cc1 (stereo not drawn)	n	n	n	n	n	n	x	x
Cc1ccc2c(Cl)cc(Cl)c(OCC(=O)Nc3cc(S(=O)(=O)N(C)C)ccc3C)c2n1	n	-9.1	n	n	n	n	90.3	0.155
O=C(O)c1cccc2c1C(=O)c1ccc(-c3ccc(F)cc3F)cc1S2(=O)=O	x	n	x	x	x	x	x	x
COCCN(CCOC)c1nc(-c2ccc(Cl)cc2)nc2ccccc12	n	-9.23	n	n	n	-7.55	128.0	n
CCN(CC)S(=O)(=O)c1ccc(C)c(NC(=S)N2CCN(C/C=C/c3ccccc3)CC2)c1	n	-10.9	n	n	n	n	101.0	n
O=C(Nc1ccc(Cl)cc1)c1nc[nH]c1C(=O)NCCCCNC(=O)c1[nH]cnc1C(=O)Nc1ccc(Cl)cc1	x	n	x	x	x	x	x	x
COc1ccc(-c2csc(/C(C#N)=C\c3ccc(O)c([N+](=O)[O-])c3)n2)cc1OC	n	-10.5	n	n	n	n	116.3	0.138
SMILES	hERG rescue	KCNK3 block	KCNQ1 inh	KCNQ1 act	Kir21 inh	KCNK9 block	KCNK3 inh conf	KCNK3 noninduced
Cc1cccc(C(=O)NC(C(=O)Nc2ccccc2N2CCOCC2)C(C)C)c1 (stereo not drawn)	n	n	n	n	n	n	x	x
CCSc1nc2ccccc2n1Cc1cccc([N+](=O)[O-])c1	n	-8.75	n	n	n	n	94.7	n
N#CCC(=O)Nc1ccc(C(=O)OCC(=O)N=c2sccn2Cc2ccccc2Cl)cc1	n	-10.7	n	n	n	n	92.0	n
CN(C)S(=O)(=O)c1ccc(Cl)c(NC(=O)C2CCN(S(=O)(=O)c3cccs3)CC2)c1	x	n	x	x	x	x	x	x
COc1c(C(=O)Nc2ccc(Br)cn2)ccc2ccccc12	n	-11.4	n	n	n	-7.25	97.0	0.157
CC(C)(C)C(=O)N1CCN(c2ncnc3scc(-c4ccccc4)c23)CC1	n	n	n	n	n	n	x	x
Cc1nn(-c2ccc3ccccc3c2)c(=O)c2ccccc12	n	-8.9	n	n	n	n	92	n
Cc1cc(C)c(S(=O)(=O)N2CCc3ccccc32)c(C)c1	n	-12.7	6	n	n	n	115.0	0.134
Cc1ccc([N+](=O)[O-])c(OCCCN2CCC(Cc3ccccc3)CC2)c1	n	-8.8	7	n	-9.9	n	119	0.13
Cc1noc(C)c1COc1ccccc1C(=O)NC1CCC(C)CC1 (stereo not drawn)	n	-10.4	n	n	n	n	105.7	n
CC[n+]1c(C)sc2sc3ccccc3c21	n	x	n	n	n	n	x	x
COc1ccc(/C=C2\SC(=S)NC2=O)cc1OS(=O)(=O)c1ccc(NC(C)=O)cc1	n	-10.1	13	n	n	n	124.0	n
O=C(NC1CCCCCC1)c1ccc(=O)n(Cc2ccccc2)n1	n	n	n	n	n	n	x	x
Cc1cccc(NS(=O)(=O)c2cc(C(=O)NCCC3=CCCCC3)ccc2Cl)c1	n	-12.2	n	n	n	n	118.3	0.152
O=[N+]([O-])c1ccccc1/C=N\N1CCN(Cc2ccccc2Cl)CC1	n	-8.95	n	n	n	n	99.3	n
O=C(CCSc1ccccc1)Nc1nc2c(s1)COc1ccccc1-2	n	-9.38	n	n	n	n	104.7	n
Cc1c(NC(=O)c2c(N)sc3c2CCCC3)c(=O)n(-c2ccccc2)n1C	n	n	n	n	n	n	x	x
Cc1ccc(CNC(=O)c2ccc(C)c(S(=O)(=O)N3CCCCC3)c2)cc1	x	n	x	x	x	x	x	x
CCCN1C(=S)c2ccccc2C1c1ccccc1 (stereo not drawn)	n	-11	n	n	n	n	121	0.15

Compound activity: PubChem, Johns Hopkins Ion Channel Center
